This note sets out measurements from ChEMBL document CHEMBL2016547, “An efficient and convenient microwave-assisted chemical synthesis of (thio)xanthones with additional in vitro and in silico characterization” (Bioorg Med Chem, 2012).

≈ marks a conversion by molar mass, not a printed value.

Test [1] has as its system Staphylococcus aureus. In words: Antibacterial activity against Staphylococcus aureus ATCC 29213 after 20 to 22 hrs by broth microdilution method. The test is classed as functional. The essentials: (§1)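 CLSI broth microdilution MIC. Twofold compound dilutions spanned 128-0.5 µg/mL, with azithromycin as comparator. Streptococci were grown on Columbia agar with 5% sheep blood, and their broth used 5% horse serum instead of lysed blood. H. influenzae was grown on Mueller-Hinton chocolate agar and staphylococci on Mueller-Hinton agar. Direct colony suspension gave 5x10⁴ CFU/well. Plates were read visually after 20-22 h at 37°C in ambient air.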
Background: In broth dilution the organism is exposed to a series of concentrations in liquid medium.

The subject of test [2] is Streptococcus pneumoniae. Nature of the test: Antibacterial activity against Streptococcus pneumoniae ATCC 49619 after 20 to 22 hrs by broth microdilution method. The test is classed as functional. Summed up:
as §1

Test [3] concerns Streptococcus pyogenes. In words: Antibacterial activity against Streptococcus pyogenes ATCC 700294 after 20 to 22 hrs by broth microdilution method. The class given is functional. To be noted: M1 GAS. Summed up: as §1
Test [4] deals with Moraxella catarrhalis. Nature of the test: Antibacterial activity against Moraxella catarrhalis ATCC 23246 after 20 to 22 hrs by broth microdilution method. The test is classed as functional. The essentials:
as §1

The subject of test [5] is Haemophilus influenzae. Nature of the test: Antibacterial activity against Haemophilus influenzae ATCC 49247 after 20 to 22 hrs by broth microdilution method. The test is classed as functional. Summed up: as §1
Test [6] has as its system Escherichia coli. Nature of the test: Antibacterial activity against Escherichia coli ATCC 25922 after 20 to 22 hrs by broth microdilution method. The test is classed as functional. Summed up:
as §1

Test [7] deals with HepG2. Nature of the test: Cytotoxicity against human HepG2 cells assessed as NADH level after overnight incubation by MTS assay. The class given is cell-based. Summed up:
(§2)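 Cells were maintained in RPMI 1640 with 10% FBS at 37°C under 5% CO₂. Compounds were twofold serially diluted across 100-0.2 µM, and 5x10⁴ cells/well were added and incubated overnight at 37°C, 5% CO₂. MTS reagent was then added for 1 h under the same conditions, and absorbance was read at 490 nm.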
(In general: Tetrazolium assays rely on reduction of a dye to a coloured formazan, in cell work by metabolically active cells.)

The test system of test [8] is Jurkat. In words: Cytotoxicity against human Jurkat T cells assessed as NADH level after overnight incubation by MTS assay. The test is classed as cell-based. Summed up: as §2

One may read the IC50 as the concentration at which inhibition is half-maximal. `O=c1c2ccccc2oc2cccc(O)c12`: the MIC in test [1] is over 128 µg/mL; in test [2] it was over 128 µg/mL; in test [3] it was over 128 µg/mL; in test [4] it was 128 µg/mL (≈ 603 µM); in test [5], over 128 µg/mL; in test [6], over 128 µg/mL. The IC50 in test [7] and in test [8] was over 100 µM each time.
For `CC[C@H]1OC(=O)[C@H](C)[C@@H](O[C@H]2C[C@@](C)(OC)[C@@H](O)[C@H](C)O2)[C@H](C)[C@@H](O[C@@H]2O[C@H](C)C[C@H](N(C)C)[C@H]2O)[C@](C)(O)C[C@@H](C)CN(C)[C@H](C)[C@@H](O)[C@]1(C)O` [AZITHROMYCIN], the MIC in test [1] was 1 µg/mL (≈ 1.34 µM); in test [2], under 0.125 µg/mL; in test [3] it was under 0.125 µg/mL; in test [4], under 0.125 µg/mL; in test [5] it was 1 µg/mL (≈ 1.34 µM); in test [6] it was 2 µg/mL (≈ 2.67 µM).
Regarding `O=c1c2ccc(O)cc2oc2cccc(O)c12`, the MIC in test [1] was 32 µg/mL (≈ 140 µM); in test [2], over 128 µg/mL; in test [3], over 128 µg/mL; in test [4] it was 8 µg/mL (≈ 35.1 µM); in test [5], over 128 µg/mL; in test [6], over 128 µg/mL. For the same compound, the IC50 in test [7] is 93 µM; in test [8], 75 µM.
In the case of `CC(=O)Oc1cc(OC(C)=O)c2c(=O)c3ccccc3oc2c1`, the MIC in test [1] is 128 µg/mL (≈ 410 µM); in test [2], over 128 µg/mL; in test [3], over 128 µg/mL; in test [4], 32 µg/mL (≈ 102 µM); in test [5], 128 µg/mL (≈ 410 µM); in test [6], over 128 µg/mL. Moreover, the IC50 in test [7] and in test [8] was over 100 µM each time.
Regarding `CC(=O)Oc1cc(OC(C)=O)c2c(=O)c3ccccc3sc2c1`, the MIC was over 128 µg/mL in test [1]; over 128 µg/mL in test [2]; over 128 µg/mL in test [3]; 64 µg/mL (≈ 195 µM) in test [4]; over 128 µg/mL in test [5]; over 128 µg/mL in test [6]. Moreover, the IC50 in test [7] and in test [8] was over 100 µM in each case.
Take `CC(=O)Oc1ccc2c(=O)c3c(OC(C)=O)cccc3oc2c1`: the MIC in test [1] was 64 µg/mL (≈ 205 µM); in test [2], over 128 µg/mL; in test [3], over 128 µg/mL; in test [4], 16 µg/mL (≈ 51.2 µM); in test [5] it was 128 µg/mL (≈ 410 µM); in test [6] it was over 128 µg/mL. Besides, the IC50 in test [7] was 90 µM; in test [8], over 100 µM.
As for `O=c1c2ccc(O)cc2oc2cc(O)cc(O)c12`, the MIC is 64 µg/mL (≈ 262 µM) in test [1]; over 128 µg/mL in test [2]; over 128 µg/mL in test [3]; 2 µg/mL (≈ 8.19 µM) in test [4]; 32 µg/mL (≈ 131 µM) in test [5]; over 128 µg/mL in test [6]. Moreover, the IC50 in test [7] and in test [8] was over 100 µM each time.
As for `O=c1c2cc(O)ccc2oc2cc(O)cc(O)c12`, the MIC is 128 µg/mL (≈ 524 µM) in test [1]; over 128 µg/mL in test [2]; over 128 µg/mL in test [3]; 128 µg/mL (≈ 524 µM) in test [4]; over 128 µg/mL in test [5]; over 128 µg/mL in test [6]. For the same compound, the 50% inhibitory concentration (IC50) in test [7] and in test [8] was over 100 µM each time.
With `CC(=O)Oc1ccc2c(=O)c3c(OC(C)=O)cc(OC(C)=O)cc3oc2c1`, the MIC in test [1] was 64 µg/mL (≈ 173 µM); in test [2], over 128 µg/mL; in test [3], over 128 µg/mL; in test [4], 4 µg/mL (≈ 10.8 µM); in test [5] it was 128 µg/mL (≈ 346 µM); in test [6], over 128 µg/mL. In addition, the IC50 in test [7] and in test [8] was over 100 µM in each case.
Consider `CC(=O)Oc1cc(OC(C)=O)c2c(=O)c3cccc(OC(C)=O)c3oc2c1`, for which the MIC in test [1], in test [2], in test [3], in test [4], in test [5] and in test [6] was over 128 µg/mL throughout. Besides, the values for the IC50 in test [7] and in test [8] were over 100 µM and 92 µM, respectively.
For the compound `O=c1c2c(O)cccc2oc2cc(O)cc(O)c12`, the MIC in test [1] was 8 µg/mL (≈ 32.8 µM); in test [2], 128 µg/mL (≈ 524 µM); in test [3] it was over 128 µg/mL; in test [4] it was 8 µg/mL (≈ 32.8 µM); in test [5] it was 16 µg/mL (≈ 65.5 µM); in test [6] it was over 128 µg/mL. In addition, the values for the IC50 in test [7] and in test [8] were 90 µM and 83 µM, respectively.
With `O=c1c2ccccc2sc2cc(O)cc(O)c12`, the MIC in test [1] was 16 µg/mL (≈ 65.5 µM); in test [2] it was over 128 µg/mL; in test [3], over 128 µg/mL; in test [4], 8 µg/mL (≈ 32.8 µM); in test [5], 16 µg/mL (≈ 65.5 µM); in test [6] it was over 128 µg/mL. Moreover, the IC50 in test [7] and in test [8] was over 100 µM in each case.
As for `CC(=O)Oc1cc(OC(C)=O)c2c(=O)c3c(OC(C)=O)cccc3oc2c1`, the MIC in test [1] is 128 µg/mL (≈ 346 µM); in test [2], over 128 µg/mL; in test [3] it was over 128 µg/mL; in test [4], 128 µg/mL (≈ 346 µM); in test [5], over 128 µg/mL; in test [6] it was over 128 µg/mL. The IC50 came to 93 µM in test [7] and 62 µM in test [8].
With `O=c1c2cccc(O)c2oc2cc(O)cc(O)c12`, the MIC in test [1] is over 128 µg/mL; in test [2] it was over 128 µg/mL; in test [3] it was over 128 µg/mL; in test [4], 16 µg/mL (≈ 65.5 µM); in test [5], over 128 µg/mL; in test [6], over 128 µg/mL. The IC50 in test [7] and in test [8] was over 100 µM each time.
`O=c1c2ccccc2oc2cc(O)cc(O)c12`: the MIC in test [1] is 64 µg/mL (≈ 280 µM); in test [2] it was over 128 µg/mL; in test [3] it was over 128 µg/mL; in test [4], 16 µg/mL (≈ 70.1 µM); in test [5] it was 64 µg/mL (≈ 280 µM); in test [6], over 128 µg/mL. For the same compound, the half-maximal inhibitory concentration (IC50) in test [7] and in test [8] was over 100 µM throughout.
With `CC(=O)Oc1cc(OC(C)=O)c2c(=O)c3cc(OC(C)=O)ccc3oc2c1`, the MIC in test [1], in test [2], in test [3], in test [4], in test [5] and in test [6] was over 128 µg/mL each time. The IC50 in test [7] and in test [8] was over 100 µM each time.
As to `CC(=O)Oc1cccc2oc3ccccc3c(=O)c12`, the MIC in test [1] was over 128 µg/mL; in test [2] it was over 128 µg/mL; in test [3], over 128 µg/mL; in test [4] it was 128 µg/mL (≈ 503 µM); in test [5] it was over 128 µg/mL; in test [6], over 128 µg/mL. Also, the half-inhibitory concentration (IC50) was over 100 µM in test [7] and 78 µM in test [8].
